The source of these data is ChEMBL document CHEMBL3525931, “Stereoselective interaction of pantoprazole with ABCG2. II. In vitro flux analysis” (Drug Metab Dispos, 2012).

Series [1] is described as follows: Permeability surface area for passive diffusion in MDCK2 cells assessed as transport at 200 uM after 0.5 to 1 hrs by HPLC method. To be noted: dog, mdck-ii. It is filed as ADME, cell-based, Canis lupus familiaris. The method, boiled down: (§1)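 PS_D (passive diffusion) derived from observed permeability of single PAN isomers across empty-vector (pcDNA3.1) MDCKII monolayers (TEER >200 Ω·cm²). Both A→B and B→A directions in serum-free Opti-MEM I at 37°C, with [3H]mannitol as paracellular marker. Receiver sampled at 0.5 and 1 h, PAN measured by HPLC-UV. PS_D calculated from a three-compartment model equation at each donor concentration.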

Series [2] can be described thus: Permeability surface area for passive diffusion in MDCK2 cells assessed as transport at 3 to 200 uM after 0.5 to 1 hrs by HPLC method. It is filed as ADME, cell-based, Canis lupus familiaris. To be noted: dog, mdck-ii. The method, boiled down: as §1
Series [3] is described as follows: Permeability surface area for passive diffusion in MDCK2 cells assessed as transport at 3 uM after 0.5 to 1 hrs by HPLC method. To be noted: dog, mdck-ii. It is filed as ADME, cell-based, Canis lupus familiaris. The method in brief:
as §1

Series [4] in a line: Permeability surface area for passive diffusion in MDCK2 cells assessed as transport at 10 uM after 0.5 to 1 hrs by HPLC method. It is filed as ADME, cell-based, Canis lupus familiaris. The note with it: dog, mdck-ii. The method, boiled down: as §1
The nature of series [5]: Permeability surface area for passive diffusion in MDCK2 cells assessed as transport at 30 uM after 0.5 to 1 hrs by HPLC method. It is filed as ADME, cell-based, Canis lupus familiaris. The note with it: dog, mdck-ii. The method, boiled down:
as §1

Series [6] can be described thus: Permeability surface area for passive diffusion in MDCK2 cells assessed as transport at 50 uM after 0.5 to 1 hrs by HPLC method. The note with it: dog, mdck-ii. It is filed as ADME, cell-based, Canis lupus familiaris. The method, boiled down: as §1
Substrate in series [7]: COc1ccnc(C[S@+]([O-])c2nc3cc(OC(F)F)ccc3[nH]2)c1OC
Nature of the series: (§2) Drug transport in MDCK2 cells expressing human ABCG2 assessed as ABCG2-mediated transport by HPLC method. It is filed as ADME, cell-based, MDCK-II. The method in brief: (§3)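 Kinetics came from the same Transwell bidirectional flux runs in rat Abcg2- or human ABCG2-MDCKII, with donor 3–200 μM single isomer. Cellular concentrations were predicted from a three-compartment model using PS_D from mock cells and PS_PC from mannitol. Apparent apical efflux permeability was fitted against predicted cellular concentration by saturable kinetics to give K_M and T_max.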

Substrate in series [8]: COc1ccnc(C[S@@+]([O-])c2nc3cc(OC(F)F)ccc3[nH]2)c1OC
Described as §2. It is filed as ADME, cell-based, MDCK-II. The method, boiled down:
as §3

Substrate in series [9]: COc1ccnc(C[S@+]([O-])c2nc3cc(OC(F)F)ccc3[nH]2)c1OC
In words: (§4) Drug transport in MDCK2 cells expressing rat ABCG2 assessed as ABCG2-mediated transport by HPLC method. It is filed as ADME, cell-based, MDCK-II. The method, boiled down: as §3

Substrate in series [10]: COc1ccnc(C[S@@+]([O-])c2nc3cc(OC(F)F)ccc3[nH]2)c1OC
The description is as §4. It is filed as ADME, cell-based, MDCK-II. The method in brief: as §3

As for `COc1ccnc(C[S+]([O-])c2nc3ccc(OC(F)F)cc3[nH]2)c1OC` (racemic) [PANTOPRAZOLE], the Papp in [1] was determined as 271 uL/hr/cm2; in series [2], 244 uL/hr/cm2; in series [3], 231 uL/hr/cm2; in series [4] it was 242 uL/hr/cm2; in [5] it was 226 uL/hr/cm2; in series [6] it was 251 uL/hr/cm2.

B1: Broad substrate specificity ATP-binding cassette transporter ABCG2 (Homo sapiens) (protein)
chain: MSSSNVEVFIPVSQGNTNGFPATASNDLKAFTEGAVLSFHNICYRVKLKSGFLPCRKPVEKEILSNINGIMKPGLNAILGPTGGGKSSLLDVLAARKDPSGLSGDVLINGAPRPANFKCNSGYVVQDDVVMGTLTVRENLQFSAALRLATTMTNHEKNERINRVIQELGLDKVADSKVGTQFIRGVSGGERKRTSIGMELITDPSILFLDEPTTGLDSSTANAVLLLLKRMSKQGRTIIFSIHQPRYSIFKLFDSLTLLASGRLMFHGPAQEALGYFESAGYHCEAYNNPADFFLDIINGDSTAVALNREEDFKATEIIEPSKQDKPLIEKLAEIYVNSSFYKETKAELHQLSGGEKKKKITVFKEISYTTSFCHQLRWVSKRSFKNLLGNPQASIAQIIVTVVLGLVIGAIYFGLKNDSTGIQNRAGVLFFLTTNQCFSSVSAVELFVVEKKLFIHEYISGYYRVSSYFLGKLLSDLLPMRMLPSIIFTCIVYFMLGLKPKADAFFVMMFTLMMVAYSASSMALAIAAGQSVVSVATLLMTICFVFMMIFSGLLVNLTTIASWLSWLQYFSIPRYGFTALQHNEFLGQNFCPGLNATGNNPCNYATCTGEEYLVKQGIDLSPWGLWKNHVALACMIVIFLTIAYLKLLFLKKYS
As a reminder, the Km is the substrate concentration at which the rate is half of its maximum. Consider B1, for which the Km in series [7] is 0.59 µM; in series [8] it was 5.32 µM.

B2: Broad substrate specificity ATP-binding cassette transporter ABCG2 (Rattus norvegicus) (protein)
chain: MSSSNDHVLVPMSQRNKNGLPGMSSRGARTLAEGDVLSFHHITYRVKVKSGFLVRKTAEKEILSDINGIMKPGLNAILGPTGGGKSSLLDVLAARKDPRGLSGDVLINGAPQPANFKCSSGYVVQDDVVMGTLTVRENLQFSAALRLPKAMKTHEKNERINTIIKELGLDKVADSKVGTQFTRGISGGERKRTSIGMELITDPSILFLDEPTTGLDSSTANAVLLLLKRMSKQGRTIIFSIHQPRYSIFKLFDSLTLLASGKLMFHGPAQKALEYFASAGYHCEPYNNPADFFLDVINGDSSAVMLNRGEQDHEANKTEEPSKREKPIIENLAEFYINSTIYGETKAELDQLPVAQKKKGSSAFREPVYVTSFCHQLRWIARRSFKNLLGNPQASVAQLIVTVILGLIIGALYFGLKNDPTGMQNRAGVFFFLTTNQCFTSVSAVELFVVEKKLFIHEYISGYYRVSSYFFGKLVSDLLPMRFLPSVIYTCILYFMLGLKRTVEAFFIMMFTLIMVAYTASSMALAIAAGQSVVSVATLLMTISFVFMMLFSGLLVNLRTIGPWLSWLQYFSIPRYGFTALQHNEFLGQEFCPGLNVTMNSTCVNSYTICTGNDYLINQGIDLSPWGLWRNHVALACMIIIFLTIAYLKLLFLKKYS
With B2, the Km in series [9] was found to be 0.25 µM; in series [10], 1.85 µM.
